The source made the active and inactive calls. The calls are words filed in the database; no cut-off is given here. Bridge positions count the residues as written; N and C are the ends. Peptide text beside a SMILES is read from it.
Tests used:
Format in all cases: functional
[1] = molecular target: Amyloid-beta precursor protein (Homo sapiens) (UniProt P05067); experiment: Amyloid aggregation property at high concentration over 3 days by thioflavin-T fluorescence assay; conditions: time 3.0 day
In short: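 Peptide was dissolved in water at pH 4.2–4.5 or 7.2–7.4, filtered and centrifuged to leave monomers. ThT and NaCl were added to give 1 or 5 mg/mL peptide final. Plates were sealed and read at 37 °C with orbital shaking for 3 days (ex 445 nm/em 490 nm, bottom read). Triplicates, with peptide-free ThT background subtracted; mean and SD were reported.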

[2] = molecular target: Amyloid-beta precursor protein (Homo sapiens) (UniProt P05067); experiment: Amyloid aggregation property at high concentration by CD spectroscopy
In short: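 Far-UV CD (185–260 nm, spectra truncated at 195 nm) in a 1.0 mm cuvette. Samples were 200–300 μM peptide with 150 mM NaCl at pH 4.5 or 7.4, kept at 37 °C and shaken at 500 rpm between acquisitions. Each spectrum is the average of 3 scans at 50 nm/min, solvent-subtracted, Savitzky–Golay smoothed, and expressed as mean residue molar ellipticity.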

[3] = molecular target: Amyloid-beta precursor protein (Homo sapiens) (UniProt P05067); experiment: Amyloid aggregation property at high concentration by atomic force microscopy analysis
In short: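 AFM in dynamic mode on 10 μL aliquots taken at the endpoint of the agitated aggregation samples: ThT samples (37 °C, pH ~4.5 or ~7.4) after 3 days and CD samples (200–300 μM, 150 mM NaCl) after 2 weeks.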

INS-1E = experiment: Induction of insulin secretion in rat INS-1E cells assessed as median fold increase at 20 nM pretreated with glucose for 30 mins followed by KRBH washout for 30 mins and subsequent glucose and compound addition for another 30 mins by ELISA

Sequence of Amyloid-beta precursor protein (Homo sapiens) (P05067 whole entry, the tested form may be a part): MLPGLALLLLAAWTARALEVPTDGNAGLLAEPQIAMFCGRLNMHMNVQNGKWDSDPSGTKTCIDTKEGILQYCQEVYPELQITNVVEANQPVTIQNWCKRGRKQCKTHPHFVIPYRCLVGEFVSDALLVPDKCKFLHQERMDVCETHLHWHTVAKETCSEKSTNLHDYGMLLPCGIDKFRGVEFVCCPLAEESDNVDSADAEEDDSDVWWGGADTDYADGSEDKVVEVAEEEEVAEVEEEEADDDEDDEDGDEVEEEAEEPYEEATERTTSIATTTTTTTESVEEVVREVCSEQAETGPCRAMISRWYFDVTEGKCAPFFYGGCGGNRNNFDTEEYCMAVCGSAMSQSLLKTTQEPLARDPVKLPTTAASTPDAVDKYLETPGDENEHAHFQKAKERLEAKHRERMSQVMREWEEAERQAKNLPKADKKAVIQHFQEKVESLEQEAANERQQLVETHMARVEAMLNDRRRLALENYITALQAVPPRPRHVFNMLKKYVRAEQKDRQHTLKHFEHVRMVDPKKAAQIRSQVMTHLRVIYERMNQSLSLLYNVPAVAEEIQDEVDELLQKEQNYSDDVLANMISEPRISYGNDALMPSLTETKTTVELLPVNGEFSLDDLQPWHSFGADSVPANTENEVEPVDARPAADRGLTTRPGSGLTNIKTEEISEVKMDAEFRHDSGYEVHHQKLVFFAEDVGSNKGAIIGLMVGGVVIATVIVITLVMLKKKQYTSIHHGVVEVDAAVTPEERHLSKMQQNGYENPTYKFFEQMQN

Activity [1]	Activity [2]	Activity [3]	SMILES	Activity (INS-1E)
Active	Active	Active	CC[C@H](C)[C@H](NC(=O)[C@H](Cc1ccc(O)cc1)NC(=O)[C@H](CC(C)C)NC(=O)[C@H](CCCNC(=N)N)NC(=O)[C@@H](NC(=O)[C@H](C)NC(=O)[C@H](CCC(=O)O)NC(=O)[C@H](CCC(=O)O)NC(=O)[C@H](CCC(=O)O)NC(=O)[C@H](CCSC)NC(=O)[C@H](CCC(N)=O)NC(=O)[C@H](CCCCN)NC(=O)[C@H](CO)NC(=O)[C@H](CC(C)C)NC(=O)[C@H](CC(=O)O)NC(=O)[C@H](CO)NC(=O)[C@@H](NC(=O)[C@H](Cc1ccccc1)NC(=O)[C@@H](NC(=O)CNC(=O)[C@H](CCC(=O)O)NC(=O)CNC(=O)[C@@H](N)Cc1cnc[nH]1)[C@@H](C)O)[C@@H](C)O)C(C)C)C(=O)N[C@@H](CCC(N)=O)C(=O)N[C@@H](Cc1c[nH]c2ccccc12)C(=O)N[C@@H](CC(C)C)C(=O)N[C@@H](CCCCN)C(=O)N[C@@H](CC(=O)O)C(=O)NCC(=O)NCC(=O)N1CCC[C@H]1C(=O)N[C@@H](CO)C(=O)N[C@@H](CO)C(=O)NCC(=O)N[C@@H](CCCNC(=N)N)C(=O)N1CCC[C@H]1C(=O)N1CCC[C@H]1C(=O)N1CCC[C@H]1C(=O)N[C@@H](CO)C(=O)O	–
–	–	–	CC[C@H](C)[C@@H]1NC(=O)[C@H](Cc2ccc(O)cc2)NC(=O)[C@H](CC(C)C)NC(=O)[C@H](CCCNC(=N)N)NC(=O)[C@H](C(C)C)NC(=O)[C@@H](NC(=O)[C@H](CCC(=O)O)NC(=O)[C@H](CCC(=O)O)NC(=O)[C@H](CCC(=O)O)NC(=O)[C@H](CCSC)NC(=O)[C@H](CCC(N)=O)NC(=O)[C@H](CCCCN)NC(=O)[C@H](CO)NC(=O)[C@H](CC(C)C)NC(=O)[C@H](CC(=O)O)NC(=O)[C@H](CO)NC(=O)[C@@H](NC(=O)[C@H](Cc2ccccc2)NC(=O)[C@@H](NC(=O)CNC(=O)[C@H](CCC(=O)O)NC(=O)CNC(=O)[C@@H](N)Cc2cnc[nH]2)[C@@H](C)O)[C@@H](C)O)CSSC[C@@H](C(=O)O)NC(=O)[C@@H]2CCCN2C(=O)[C@@H]2CCCN2C(=O)[C@@H]2CCCN2C(=O)[C@H](CCCNC(=N)N)NC(=O)CNC(=O)[C@H](CO)NC(=O)[C@H](CO)NC(=O)[C@@H]2CCCN2C(=O)CNC(=O)CNC(=O)[C@H](CC(=O)O)NC(=O)[C@H](CCCCN)NC(=O)[C@H](CC(C)C)NC(=O)[C@H](Cc2c[nH]c3ccccc23)NC(=O)[C@H](CCC(N)=O)NC1=O (H-HGEGTFTSDLSKQMEEECVRLYIQWLKDGGPSSGRPPPC-OH; disulfide 18-39)	inactive
